# Reference: ChEMBL document CHEMBL3593155, “Synthesis and evaluation of N-analogs of 1,2-diarylethane as Helicobacter pylori urease inhibitors” (Bioorg Med Chem, 2015)
# Legend:
# [1] = target: T1, Urease subunit alpha/Urease subunit beta (Helicobacter pylori (strain ATCC 700392 / 26695) (Campylobacterpylori), UniProt P69996); assay: Inhibition of urease isolated from Helicobacter pylori ATCC 43504 assessed as ammonia production incubated for 1.5 hrs prior to testing by indophenol method
# Method in brief: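 Washed cells were sonicated in water with protease inhibitors, and the supernatant was desalted on Sephadex G-25. This crude urease, mixed with an equal volume of glycerol, was pre-incubated with test compound for 1.5 h at room temperature.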
# [2] = target: T1, Urease subunit alpha/Urease subunit beta; assay: Inhibition of urease in Helicobacter pylori ATCC 43504 assessed as ammonia production incubated for 1.5 hrs prior to testing by indophenol method
# Method in brief: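 Washed cells were sonicated 60 s in water with protease inhibitors. The supernatant was desalted on Sephadex G-25 and stored with equal-volume glycerol at 4 °C. Enzyme was preincubated with compound 1.5 h at room temperature.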
# [3] = target: T2, Urease subunit alpha/Urease subunit beta (Helicobacter pylori (strain ATCC 700392 / 26695) (Campylobacterpylori)) (UniProt P69996+P14916); assay: Potency index, ratio of AHA IC50 to compound IC50 for urease in Helicobacter pylori ATCC 43504
# [4] = target: T2, Urease subunit alpha/Urease subunit beta (Helicobacter pylori (strain ATCC 700392 / 26695) (Campylobacterpylori)); assay: Potency index, ratio of AHA IC50 to compound IC50 for urease isolated from Helicobacter pylori ATCC 4350; conditions: Helicobacter pylori ATCC 43504
# T1 sequence (P69996 whole entry): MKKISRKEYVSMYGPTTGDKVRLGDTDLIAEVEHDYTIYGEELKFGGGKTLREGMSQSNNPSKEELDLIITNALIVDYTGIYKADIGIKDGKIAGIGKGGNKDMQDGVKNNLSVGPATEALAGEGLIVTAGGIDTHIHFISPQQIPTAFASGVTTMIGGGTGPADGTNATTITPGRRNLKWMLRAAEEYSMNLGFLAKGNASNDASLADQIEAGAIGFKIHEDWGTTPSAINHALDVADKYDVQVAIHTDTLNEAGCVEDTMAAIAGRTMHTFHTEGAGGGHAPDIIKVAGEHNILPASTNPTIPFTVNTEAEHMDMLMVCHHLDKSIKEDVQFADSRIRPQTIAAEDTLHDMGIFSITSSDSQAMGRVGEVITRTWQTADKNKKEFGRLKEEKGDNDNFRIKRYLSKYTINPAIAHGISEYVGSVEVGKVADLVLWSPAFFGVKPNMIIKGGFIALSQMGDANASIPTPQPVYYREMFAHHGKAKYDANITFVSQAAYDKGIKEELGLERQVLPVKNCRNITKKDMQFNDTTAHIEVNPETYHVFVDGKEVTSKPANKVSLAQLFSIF
# T1 sequence (P14916 whole entry, further chain): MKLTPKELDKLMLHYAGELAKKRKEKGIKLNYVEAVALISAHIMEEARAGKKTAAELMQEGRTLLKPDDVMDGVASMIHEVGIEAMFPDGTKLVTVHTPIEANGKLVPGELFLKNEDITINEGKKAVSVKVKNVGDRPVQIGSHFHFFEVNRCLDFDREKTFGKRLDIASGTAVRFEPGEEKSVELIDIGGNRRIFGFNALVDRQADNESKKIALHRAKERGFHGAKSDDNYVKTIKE
# T2 sequence (P14916 whole entry, looked up): as the sequence (P14916 whole entry, further chain) above
# T2 sequence (P69996 whole entry, looked up): as the sequence (P69996 whole entry) above
smiles,measurement,setting,value
O=[N+]([O-])c1ccc(NCc2ccc(Cl)cc2)cc1,IC50,[1],19.5 µM
same,IC50,[2],83.8 µM
O=[N+]([O-])c1ccc(NCc2ccc(O)cc2)cc1,IC50,[1],8.26 µM
same,IC50,[2],28.1 µM
O=[N+]([O-])c1ccccc1CNc1ccc(Cl)cc1,IC50,[1],239 µM
O=[N+]([O-])c1ccc(CNc2ccc([N+](=O)[O-])cc2)cc1,IC50,[1],26.3 µM
same,IC50,[2],126 µM
COc1ccc(CNc2ccc(Cl)cc2)cc1OC,IC50,[1],> 500 µM
CN(C)c1ccc(CNc2cccc([N+](=O)[O-])c2)cc1,IC50,[1],16.8 µM
same,IC50,[2],72.4 µM
CN(C)c1ccc(CNc2ccc(Cl)cc2)cc1,IC50,[1],> 500 µM
Clc1ccc(NCc2ccc3c(c2)OCO3)cc1,IC50,[1],> 500 µM
O=[N+]([O-])c1ccccc1NCc1ccc(O)c(O)c1,IC50,[1],45.1 µM
O=[N+]([O-])c1cccc(NCc2ccc(Cl)cc2)c1,IC50,[1],57.5 µM
COc1ccc(NCc2ccc(Cl)cc2)cc1,IC50,[1],> 500 µM
COc1ccc(NCc2cccc([N+](=O)[O-])c2)cc1,IC50,[1],319 µM
O=[N+]([O-])c1cccc(NCc2ccc(O)c(O)c2)c1,IC50,[1],2.33 µM
same,IC50,[2],9.52 µM
COc1ccc(NCc2ccc(N(C)C)cc2)cc1,IC50,[1],> 500 µM
O=[N+]([O-])c1cccc(CNc2cccc([N+](=O)[O-])c2)c1,IC50,[1],85 µM
O=[N+]([O-])c1cccc(CNc2cccc(Cl)c2)c1,IC50,[1],410 µM
COc1ccc(CNc2cccc([N+](=O)[O-])c2)cc1OC,IC50,[1],50.4 µM
O=[N+]([O-])c1ccc(CNc2cccc(Cl)c2)cc1,IC50,[1],236 µM
O=[N+]([O-])c1ccc(NCc2ccc(O)c(O)c2)cc1,IC50,[1],0.62 µM
same,IC50,[2],1.92 µM
same,Ratio IC50,[3],54
same,Ratio IC50,[4],29
O=[N+]([O-])c1ccc(CNc2cccc([N+](=O)[O-])c2)cc1,IC50,[1],64.9 µM
CC(=O)NO [ACETOHYDROXAMIC ACID],IC50,[1],18.4 µM
same,IC50,[2],105 µM
